Results on 39 compounds are retold here after ChEMBL document CHEMBL3769319, “Antischistosomal activity of N,N'-arylurea analogs against Schistosoma japonicum” (Bioorg Med Chem Lett, 2016).

For assay [1], the system named is Schistosoma japonicum. Description: Antischistosomal activity against juvenile stage of Schistosoma japonicum after 72 hrs by microscopy. Format: functional, organism-based. A digest of the protocol: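 Juvenile S. japonicum were screened at 32 µM for 72 h. Compounds that killed worms were then tested three times in 2-fold serial dilutions from 32 to 2 µM, each incubated 72 h, and IC50 was calculated.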

The subject of assay [2] is Schistosoma japonicum. Nature of the assay: Antischistosomal activity against juvenile stage of Schistosoma japonicum at 32 uM after 72 hrs by microscopy.
The test system of assay [3] is Schistosoma japonicum. Nature of the assay: Antischistosomal activity against adult stage of Schistosoma japonicum infected in ICR mouse assessed as reduction of parasite burden at 400 mg/kg, po administered as single dose measured after 14 days. On the set-up: scale not given: the % may be the effect or the level left. The assay is classed as functional. The gist of the method:
(§1)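 Mice with adult S. japonicum infection got one oral dose (200 or 400 mg/kg) as an ultrasound-aided corn oil suspension; one group got an HP-β-CD complex solution instead. Untreated infected mice served as controls, 5–6 per group. Worm counts (mean, SD) gave percent worm burden reduction against control.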

The subject of assay [4] is Schistosoma japonicum. Description: Antischistosomal activity against adult stage of Schistosoma japonicum after 72 hrs by microscopy. The assay is classed as functional, organism-based.
The subject of assay [5] is Schistosoma japonicum. Description: Antischistosomal activity against juvenile stage of Schistosoma japonicum infected in ICR mouse assessed as reduction of parasite burden at 400 mg/kg, po administered as single dose measured after 14 days. Set-up: scale not given: the % may be the effect or the level left. Format: functional.
Assay [6] relates to Schistosoma japonicum. Nature of the assay: Antischistosomal activity against juvenile stage of Schistosoma japonicum infected in ICR mouse assessed as reduction of parasite burden at 200 mg/kg, po administered as single dose measured after 14 days. Format: functional. Set-up: scale not given: the % may be the effect or the level left.
Assay [7] concerns Schistosoma japonicum. Description: Antischistosomal activity against adult stage of Schistosoma japonicum infected in ICR mouse assessed as reduction of parasite burden at 200 mg/kg, po administered as single dose measured after 14 days. The assay is classed as functional. On the set-up: scale not given: the % may be the effect or the level left. The gist of the method:
as §1

The test system of a further assay is Schistosoma mansoni. Nature of the assay: Antischistosomal activity against Schistosoma mansoni infected in mouse assessed as reduction of parasite burden at 400 mg/kg, po administered as single dose. Set-up: scale not given: the % may be the effect or the level left. Format: functional.

Calls of active or inactive are those of the source. The calls are words filed in the database; no cut-off is given here.

For the compound `O=C(Nc1ccc(N2CCOCC2)c(C(F)(F)F)c1)Nc1ccc(N2CCOCC2)c(C(F)(F)F)c1`, in the assay on Schistosoma japonicum [1], the IC50 is 22.6 µM.
As to `O=C(Nc1ccccn1)Nc1ccccn1`, the result with Schistosoma japonicum [2] was inactive.
Same read-out and setting: the result for `O=C1C(=O)N(c2ccc(Cl)c(C(F)(F)F)c2)C(=O)N1c1ccc(Cl)c(Cl)c1` reads “inactive”.
On the same count and under the same terms, for `O=C(Nc1cccnc1)Nc1cccnc1` the value was “inactive”.
With `Nc1ccc(NC(=O)Nc2ccc(Cl)c(Cl)c2)cc1`, the result in the assay on Schistosoma japonicum [2] was inactive.
Turning to `O=C(Nc1ccc(Cl)c(Cl)c1)Nc1ccc(N2CCOCC2)c(C(F)(F)F)c1`, the Activity with Schistosoma japonicum [3] came out at 3.4%; with Schistosoma japonicum [5], 18.8%. Also, the IC50 came out at 9.6 µM with Schistosoma japonicum [1] and 8400 nM in the assay with Schistosoma japonicum [4].
In the case of `O=C(Nc1ccc(Cl)c(Cl)c1)C(=O)Nc1ccc(Cl)c(Cl)c1`, the outcome in the assay with Schistosoma japonicum [2] was inactive.
As for `O=C(Nc1cnc(Cl)c(Cl)c1)Nc1cnc(Cl)c(Cl)c1`, the outcome with Schistosoma japonicum [2] was inactive.
The same measure, in the same setting: for `CCCCNC(=O)Nc1ccc(Cl)c(Cl)c1` the value was “inactive”.
As to `O=S(=O)(Nc1ccc(Cl)c(Cl)c1)Nc1ccc(Cl)c(Cl)c1`, in the assay on Schistosoma japonicum [2], the result was Active. The compound further had an IC50 in the assay with Schistosoma japonicum [1] of 22.6 µM.
The compound `O=C(Nc1ccc(Cl)c(Cl)c1)Nc1cnc(Cl)c(Cl)c1` had an IC50 in the assay on Schistosoma japonicum [1] of 11.3 µM.
As to `Clc1ccc(Nc2nc(Nc3ccc(Cl)c(Cl)c3)nc(N3CCOCC3)n2)cc1Cl`, the outcome with Schistosoma japonicum [2] was Active. In the assay with Schistosoma japonicum [1], the IC50 came out at 19 µM.
Regarding `O=C(Nc1ccc(F)c(F)c1)Nc1ccc(Cl)c(Cl)c1`, the Activity in the assay with Schistosoma japonicum [3] is given as 0%; in the assay on Schistosoma japonicum [5], 27.8%. In addition, the IC50 in the assay on Schistosoma japonicum [1] worked out at 4.7 µM; in the assay with Schistosoma japonicum [4], 2200 nM.
On to `Clc1nc(Nc2ccc(Cl)c(Cl)c2)nc(Nc2ccc(Cl)c(Cl)c2)n1`, for which, in the assay on Schistosoma japonicum [2], the outcome was inactive.
Same read-out and setting: the result for `O=C(Nc1ccc(Cl)c(Cl)c1)Nc1ccccc1F` reads “inactive”.
In the case of `C[C@H]1[C@H](OC(=O)CCC(=O)O)O[C@@H]2O[C@@]3(C)CC[C@H]4[C@H](C)CC[C@@H]1[C@@]24OO3` [ARTESUNATE], the Activity with Schistosoma japonicum [5] is 72.4%.
On to `S=C(Nc1ccc(Cl)c(Cl)c1)Nc1ccc(Cl)c(Cl)c1`, for which the outcome in the assay on Schistosoma japonicum [2] was inactive.
In the case of `O=C(Nc1ccc(Cl)c(Cl)c1)Nc1ccc(Cl)c(C(F)(F)F)c1`, the Activity worked out at 11.6% in the assay with Schistosoma japonicum [6] and 26.6% in the assay on Schistosoma japonicum [7]. For the same compound, the IC50 stood at 2.5 µM in the assay with Schistosoma japonicum [1] and 1500 nM in the assay with Schistosoma japonicum [4].
On to `O=C(Nc1ccc(Cl)c(Cl)c1)NC12CC3CC(CC(C3)C1)C2`, for which the outcome in the assay with Schistosoma japonicum [2] was inactive.
Take `COc1ccccc1NC(=O)Nc1ccc(Cl)c(Cl)c1`: in the assay on Schistosoma japonicum [2], the result was inactive.
On the same count and under the same terms, the result for `Clc1ccc(Nc2cc(Nc3ccc(Cl)c(Cl)c3)ncn2)cc1Cl` reads “inactive”; that for `O=C1N(c2ccc(Cl)c(Cl)c2)CCN1c1ccc(Cl)c(C(F)(F)F)c1`, “inactive”.
Compound `O=C(Nc1cccc(Cl)c1)Nc1ccc(Cl)c(Cl)c1` had an IC50 in the assay with Schistosoma japonicum [1] of 10.1 µM.
On to `N#Cc1cc(NC(=O)Nc2ccc(Cl)c(Cl)c2)ccc1F`, for which the Activity in the assay on Schistosoma japonicum [3] is given as 11.4%; with Schistosoma japonicum [5] it was 14.6%. Further, the results for the IC50 with Schistosoma japonicum [1] and with Schistosoma japonicum [4] were 4.3 µM and 2200 nM, respectively.
In the assay with Schistosoma japonicum [1], `O=C(Nc1ccc(Cl)c(Cl)c1)Nc1cccc2ccccc12` came in with an IC50 of 12.8 µM.
In the case of `Cc1ccc(NC(=O)Nc2ccc(Cl)c(Cl)c2)cc1Cl`, in the assay with Schistosoma japonicum [1], 12.7 µM corresponded to half-maximal inhibition (IC50).
Take `O=C(Nc1ccc(Cl)c(C(F)(F)F)c1)Nc1ccc(Cl)c(C(F)(F)F)c1`: the Activity in the assay with Schistosoma japonicum [6] stood at 33.4%; with Schistosoma japonicum [7], 32.6%. Moreover, the half-inhibitory concentration (IC50) was 2.8 µM in the assay with Schistosoma japonicum [1] and 2200 nM in the assay with Schistosoma japonicum [4].
Turning to `COc1cccc(NC(=O)Nc2ccc(Cl)c(Cl)c2)c1`, in the assay with Schistosoma japonicum [2], the outcome was inactive.
With `COc1ccc(NC(=O)Nc2ccc(Cl)c(Cl)c2)cc1`, the outcome in the assay with Schistosoma japonicum [2] was inactive.
For the compound `O=C(Nc1ccc(Cl)c(Cl)c1)NN1CCN(c2ccccc2)CC1`, the outcome with Schistosoma japonicum [2] was inactive.
As to `O=C(Nc1ccc(Cl)c(Cl)c1)NC1CCCCC1`, in the assay on Schistosoma japonicum [2], the outcome was inactive.
For `O=C(Nc1ccc(F)c(F)c1)Nc1ccc(F)c(F)c1`, the results for the Activity in the assay with Schistosoma japonicum [3] and in the assay on Schistosoma japonicum [5] were 2.3% and 6.4%, respectively. In addition, the IC50 in the assay on Schistosoma japonicum [1] came to 7 µM; in the assay with Schistosoma japonicum [4] it was 5100 nM.
For the compound `Cc1ccc(NC(=O)Nc2ccc(Cl)c(Cl)c2)cc1`, the outcome in the assay with Schistosoma japonicum [2] was inactive.
`O=C(C1CCCCC1)N1CC(=O)N2CCc3ccccc3C2C1` (stereo not drawn) [PRAZIQUANTEL]: the Activity in the assay with Schistosoma japonicum [3] was 90.7%.
`O=C(Nc1ccccc1S(=O)(=O)N1CCOCC1)Nc1ccccc1S(=O)(=O)N1CCOCC1` returned an IC50 with Schistosoma japonicum [1] of 22.6 µM.
Regarding `O=C(Nc1ccc(Cl)c(Cl)c1)Nc1cccc2cnccc12`, the half-inhibitory concentration (IC50) with Schistosoma japonicum [1] is 22.6 µM.
In the case of `O=C(Nc1ccc(Cl)c(Cl)c1)Nc1ccc(Cl)c(Cl)c1`, the Activity in the assay on Schistosoma japonicum [3] is listed as 9.3%; in the assay with Schistosoma mansoni, 52.5%; in the assay on Schistosoma japonicum [5], 32.2%. Moreover, the IC50 amounted to 4.4 µM in the assay on Schistosoma japonicum [1] and 2200 nM with Schistosoma japonicum [4].
As for `O=C(Nc1cccnc1)Nc1ccc(Cl)c(Cl)c1`, the result with Schistosoma japonicum [2] was inactive.
Take `O=C1N(c2ccc(Cl)c(Cl)c2)C(O)C(O)N1c1ccc(Cl)c(C(F)(F)F)c1` (stereo not drawn): the outcome in the assay with Schistosoma japonicum [2] was inactive.
